Sampled rows, rich in hits. Any-hit rate of the full collection: about 29%.
CYP2C19 inhib = blocks human cytochrome P450 2C19 | inhibition, % at 5 µM | 96,000 compounds, 21% hits | P33261 | CYP2C19 Supersomes, luciferin-H EGE luminescence, 30 min | AID 778;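 active means CYP2C19 inhibition above a set limit at 5 µM in the primary screen, cut at about 50% in these data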;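 further: plate controls were negative control wells for no effect and 2.5 mM tranylcypromine positive control for full effect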
CYP2C9 inh = human CYP2C9 inhibition. P11712. CYP2C9 Supersomes, luciferin-H conversion, luminescence. inhibition, % at 5 µM. 96,000 compounds, 20% hits. AID 777;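 active means blocking of liver enzyme CYP2C9 beyond about 50% at 5 µM, limit read from the data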
Target sequence (P11712 whole entry, looked up): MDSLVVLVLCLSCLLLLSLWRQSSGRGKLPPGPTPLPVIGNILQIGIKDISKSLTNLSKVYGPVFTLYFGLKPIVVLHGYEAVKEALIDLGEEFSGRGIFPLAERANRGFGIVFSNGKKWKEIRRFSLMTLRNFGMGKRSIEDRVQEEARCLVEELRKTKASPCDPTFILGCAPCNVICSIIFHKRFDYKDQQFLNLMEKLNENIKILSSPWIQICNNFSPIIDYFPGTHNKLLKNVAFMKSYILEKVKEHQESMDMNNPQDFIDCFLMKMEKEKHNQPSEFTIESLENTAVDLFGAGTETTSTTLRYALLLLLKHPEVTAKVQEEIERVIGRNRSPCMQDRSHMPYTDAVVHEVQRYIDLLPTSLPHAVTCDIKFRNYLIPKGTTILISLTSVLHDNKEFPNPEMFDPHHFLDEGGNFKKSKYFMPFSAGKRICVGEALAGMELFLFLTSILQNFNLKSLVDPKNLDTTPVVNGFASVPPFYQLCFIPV
CYP2C9 activ = activators of human CYP2C9. activation factor at 5 µM. 96,000 compounds, 1.4% hits. recombinant CYP2C9, luciferin-H conversion, luminescence; hits give high values; factor 1 = untreated enzyme, 0 = blocked. P11712;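 active means activation factor of 2 or more for CYP2C9 at a 5 µM dose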;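 further: 0 = sulfaphenazole-blocked wells and 1 = vehicle-only wells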
Ecoli tolC = E. coli tolC mutant growth inhibition | growth inhibition, % at 10 µM (by protocol) | E. coli BW25113 tolC mutant growth, OD615 | AID 573 | 65,000 compounds, 2.2% hits;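 active means growth inhibition at or above a cutoff equal to the mean over every tested compound plus 3 SD, cut at about 60% in these data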;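 further: growth measured after 20 h incubation at 37 °C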
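Test system: tolC-deleted E. coli BW25113 | Medium: LB with kanamycin 50 µg/mL | Compound dosing: Single concentration, 10 µM final per compound | Schedule: 37 °C, 20 h exposure | Measured by: OD at 615 nm | Evaluation: Percent growth inhibition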
E coli WT exp = growth inhibitors of E. coli BW25113 wild type; OD600 absorbance; growth inhibition, % at 100 µM; 98,000 compounds, 0.15% hits;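 active means growth inhibition above about 50% at one test dose, limit read from the data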;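 further: growth measured after 20 h incubation at 37 °C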
CYP2C19 act = activators of human cytochrome P450 2C19. recombinant CYP2C19, luciferin-H EGE luminescence; hits give high values; 0 = fully inhibited enzyme, 1 = untreated enzyme. activation factor at 5 µM. 96,000 tested, under 10 active. AID 1025;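 active means activation factor of at least 2 at 5 µM in the primary screen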;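 further: 0 = wells with 2.5 mM tranylcypromine and 1 = vehicle-only wells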
* = called active by the depositor; . = not tested or not shown; ! = not confirmed by another sample.

SMILES	CYP2C19 inhib	CYP2C9 inh	CYP2C9 activ	Ecoli tolC	E coli WT exp	CYP2C19 act
Cc1[nH]c2ccc(-c3nnc(SCC(=O)c4ccc(F)cc4)o3)cc2c1C	23.2	29.3	0.7	-12.3	-8.0	0.8
CCN1CCCC1CNC(=O)C(=O)Nc1ccc(OC)cc1 (stereo unspecified)	-11.4	-9.2	1.1	.	0.0	1.1
CC(=O)Oc1cccc(/C=c2\sc3nc(-c4ccco4)nn3c2=O)c1	12.6	22.3	0.8	0.1	-6.0	0.9
O=C(CCCCCN1C(=O)c2ccccc2C1=O)Nc1ccc2c(c1)OCCO2	71.2*	75.9*	0.2	.	-10.0	0.3
CCCCn1c(=O)c(C(=O)c2ccccc2)nc2ccccc21	46.0	-15.0	1.1	.	3.0	0.5
O=C(CSc1nc2nc[nH]c2c(=O)[nH]1)NC1CCCCC1	-15.6	-12.0	1.1	-15.6	0.0	1.2
COc1ccc(OC)c(NC(=O)CSc2nnc(Cc3cccn3C)n2CCc2ccccc2)c1	35.8	37.3	0.6	22.4	-2.0	0.6
Cc1cc2cc(CNC(=O)NC3CCCCC3)ccc2[nH]1	76.5*	-76.5	1.8	7.7	12.0	0.2
COc1ccc2[nH]cc(C(O)CN3CCC(C(N)=O)CC3)c2c1 (stereo unspecified)	-7.8	2.2	1	.	-3.0	1.1
O=C(C/C=N/OCc1ccccc1F)c1cnc(-c2ccc(Cl)cc2)s1	95.9*	48.7	0.5	.	-3.0	0
Cc1ccc(CCNC(=O)C2CCCN(S(=O)(=O)c3c(C)noc3C)C2)cc1 (stereo unspecified)	13.6	43.4	0.6	-5.0	2.0	0.9
c1ccc(-c2nnn(C34CC5CC(CC(C5)C3)C4)n2)cc1	1.9	20.1	0.8	44.8	-4.0	1
O=C(CCCCn1c(=S)[nH]c2ccsc2c1=O)NCc1ccco1	32.6	66.9*	0.3	1.1	3.0	0.7
Fc1ccccc1N1CC(c2ccccc2)C(c2cccs2)=N1 (stereo unspecified)	23.8	59.5*	0.4	.	-12.0	0.8
COC(=O)CSc1nc2c(c(=O)n(C)c(=O)n2C)n1CCCc1ccccc1	67.3*	85.1*	0.1	8.0	-2.0	0.3
NS(=O)(=O)c1cccnc1Nc1cccc(C(F)(F)F)c1	34.5	77.6*	0.2	.	10.0	0.7
CCc1ccc(N(C(=O)Cc2cccs2)C(C(=O)NC2CCCCC2)c2cn(C)nc2C)cc1 (stereo unspecified)	73.3*	39.5	0.6	.	-11.0	0.3
COc1ccc(CCN(Cc2cc3cc(C)ccc3[nH]c2=O)C(=O)N2CCCC2)cc1OC	31.8	98.3*	0	7.4	6.0	0.7
COc1cc(=O)[nH]c(SCc2c(F)c(F)c(F)c(F)c2F)n1	26.8	50.5*	0.5	15.8	13.0	0.7
CC(C)(C)S(=O)(=O)c1nc2ccccc2s1	9.8	-45.5	1.5	.	7.0	0.9
Cn1nc(-c2ccccc2)c(C#N)c1Sc1cccc(Cl)c1	31.3	28.4	0.7	.	-2.0	0.7
CCn1c(SCC(=O)Nc2ccccc2N2CCOCC2)nnc1-c1ccccc1O	16.8	49.1	0.5	-17.2	-7.0	0.8
O=C(CCn1c(=O)sc2ccccc21)NCc1ccco1	.	.	.	-18.3	.	.
COc1ccc2nc(C)cc(SCC(=O)O)c2c1	50.3*!	38.4	0.6	-11.8	7.0	0.5
O=C(CC(c1ccccc1)c1ccccc1O)NCc1ccco1 (stereo unspecified)	49.3	51.3*	0.5	.	-1.0	0.5
CC(C(=O)N(C1CC1)C1(C(=O)Nc2ccccc2)CCCC1)N1C(=O)c2ccccc2C1=O (stereo unspecified)	36.6	21.5	0.8	13.7	-19.0	0.6
c1ccc(-n2c(SCc3nc(-c4cccs4)no3)nnc2-c2ccco2)cc1	42.9	91.8*	0.1	22.8	-8.0	0.6
O=C(NCCN1CCOCC1)c1ccccc1-c1ccccc1	14.6	13.6	0.9	-1.0	-1.0	0.9
O=C(c1cc2ccccn2n1)N1CCN(Cc2ccccc2)CC1	95.8*	-31.6	1.3	-9.0	4.0	0
CCOCC(=O)Nc1nc(-c2ccccc2)c(CC)s1	-1.3	30.8	0.7	.	2.0	1

Screening data as filed in PubChem.
